Data set [1] in a line: Stability of the compound in pH 7.4 phosphate buffer solution at -20 degC incubated for 16 days. The format is physicochemical.
Data set [2] is described as follows: Stability of the compound in pH 7.4 phosphate buffer solution at 4 degC incubated for 16 days. The class given is physicochemical.
The nature of data set [3]: Solubility in pH 7.4 PBS at 3.83 mg in 100 ul solution sonicated for 5 mins followed by incubation at room temperature for 30 mins. The class given is physicochemical. In outline: (§1)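 Solid suspended in PBS pH 7.4 at the stated amount and volume, sonicated 5 min, held 30 min at room temperature, then diluted 1:1 stepwise until a clear solution. Solubility judged by visual inspection as partial or soluble.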

The subject of data set [4] is Mus musculus. As to the kind of experiment: Reduction in IL6 gene expression in lungs of C57BL/6 mouse infected with Influenza A virus (A/Puerto Rico/8/1934(H1N1)) at 10 mg/kg, ip starting on the same day as infection and continued daily until day 3 postinfection by real-time PCR analysis. The format is functional. Set-up: scale not given: the % may be the effect or the level left. In outline: (§2)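 Female C57BL/6 mice, 6–8 weeks old, infected intranasally with PR8 and given 10 mg/kg in saline by ip injection. On day 3 p.i., lungs were homogenized in Ribozol. 500 ng RNA was reverse-transcribed and run in SYBR green qPCR. Fold change versus uninfected mice was calculated by 2ΔΔCt with 18S normalization. Means ± SD from three experiments, 3–4 mice per group.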
Background: In qPCR the cycle at which signal appears reflects the starting amount.

A short description of data set [5]: Solubility in pH 7.4 PBS at 3.83 mg in 400 ul solution sonicated for 5 mins followed by incubation at room temperature for 30 mins. The class given is physicochemical. In outline:
as §1

Data set [6] has as its system Mus musculus. As to the kind of experiment: Reduction in CCL4 gene expression in lungs of C57BL/6 mouse infected with Influenza A virus (A/Puerto Rico/8/1934(H1N1)) at 10 mg/kg, ip starting on the same day as infection and continued daily until day 3 postinfection by real-time PCR analysis. Set-up: scale not given: the % may be the effect or the level left. The class given is functional. In outline: as §2

Data set [7] can be described thus: Drug metabolism in C57BL/6 mouse plasma assessed as half life for isoliquiritigenin formation by UPLC analysis. The format is ADME, cell-free. In outline: (§3)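 Mouse plasma (cardiac puncture, heparin, spun 2000g 10 min 4 °C) or lung homogenate in 0.9% saline (spun 400g 5 min), n = 3 mice, stored −80 °C. 27 μL matrix plus 5 μL of 1 mM prodrug in PBS pH 7.4, 37 °C; lung 5–20 min, plasma 40–240 min. Stopped with CH3CN, centrifuged, UPLC at 360 nm with Fmoc-glycine reference; remaining fraction from prodrug/parent AUC ratio.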

A short description of data set [8]: Solubility in pH 7.4 PBS at 3.83 mg in 200 ul solution sonicated for 5 mins followed by incubation at room temperature for 30 mins. The class given is physicochemical. In outline:
as §1

Data set [9] can be described thus: Solubility in pH 7.4 PBS sonicated for 5 mins followed by incubation at room temperature for 30 mins. The format is physicochemical. In outline:
as §1

Data set [10] in a line: Stability in pH 7.4 PBS buffer at 37 degC incubated for 24 hrs by UPLC analysis. The class given is physicochemical. Particulars: pH 7.4, 24 h.
Data set [11] is described as follows: Drug metabolism in C57BL/6 mouse lung extracts assessed as half life for isoliquiritigenin formation by UPLC analysis. The class given is ADME, tissue-based. In outline: as §3
Data set [12] is described as follows: Stability of the compound in amophous solid form at ambient temperature incubated for 16 days. The format is physicochemical. The conditions noted are these: 384 h.
Data set [13] in a line: Stability of the compound in amophous solid form at -20 degC incubated for 16 days. The class given is physicochemical.
The nature of data set [14]: Solubility in pH 7.4 PBS at 0.5 mg in 8 ul solution sonicated for 5 mins followed by incubation at room temperature for 30 mins. The format is physicochemical. In outline: as §1
Data set [15] can be described thus: Solubility in pH 7.4 PBS at 0.5 mg in 32 ul solution sonicated for 5 mins followed by incubation at room temperature for 30 mins. The class given is physicochemical. In outline:
as §1

A short description of data set [16]: Solubility in pH 7.4 PBS at 0.5 mg in 16 ul solution sonicated for 5 mins followed by incubation at room temperature for 30 mins. The class given is physicochemical. In outline: as §1
Data set [17] is described as follows: Solubility in pH 7.4 PBS at 0.5 mg in 128 ul solution sonicated for 5 mins followed by incubation at room temperature for 30 mins. The format is physicochemical. In outline: as §1
Data set [18] can be described thus: Solubility in pH 7.4 PBS at 0.5 mg in 4 ul solution sonicated for 5 mins followed by incubation at room temperature for 30 mins. The format is physicochemical. In outline: as §1
A short description of data set [19]: Solubility in pH 7.4 PBS at 0.5 mg in 2 ul solution sonicated for 5 mins followed by incubation at room temperature for 30 mins. The class given is physicochemical. In outline: as §1
Data set [20] is described as follows: Solubility in pH 7.4 PBS at 0.5 mg in 64 ul solution sonicated for 5 mins followed by incubation at room temperature for 30 mins. The class given is physicochemical. In outline:
as §1

For the next data set, the system named is Influenza A virus. As to the kind of experiment: Antiviral activity against Influenza A virus (A/Puerto Rico/8/1934(H1N1)) infected in MDCK cells infected with supernatants from virus-infected human Calu3 cells treated with compound for 2 days assessed as reduction in viral replication by crystal violet staining based viral plaque assay. The class given is functional, organism-based. Particulars: 48 h.

[21] abbreviates: phosphate buffer solution, pH 7.4, read-out: Stability.

These results are taken from ChEMBL document CHEMBL4270484, “Synthesis and Characterization of a Phosphate Prodrug of Isoliquiritigenin” (J Nat Prod, 2017).

pEC50: −log10 of the molar value. Converted amounts (≈) assume the structure as drawn.

A word on the solubility: it is how much of the substance goes into solution per volume. As to `N.O=C(/C=C/c1ccc(OCOP(=O)(O)O)cc1)c1ccc(O)cc1O`, the Stability result in data set [1] (buffer, pH 7.4, 384 h) is listed as “Stable”; in data set [2] (buffer, pH 7.4, 384 h), “Stable”; in data set [10], “Stable”; in data set [12], 2 weeks; in data set [13] (384 h) it was 6 months. Also, the solubility at 0.5 h in data set [3] turned out to be 100 mM; in data set [5] it was 25 mM; in data set [8], 50 mM; in [9], 25 mM. The results for the Activity in the data set with Mus musculus [4] and with Mus musculus [6] were 80% and 62.5%, respectively. For the same molecule, the t1/2 is recorded as 100 min in [7] and 10.8 min in [11].
Take `O=C(/C=C/c1ccc(OCOP(=O)(O)O)cc1)c1ccc(O)cc1O`: the remaining at 384 h in [1] (setting [21]) was found to be 80%; in data set [2] (setting [21]), 60%; in [13] (amorphous solid form, read-out: Stability) it was 80%.
Broadly, the pEC50 is the EC50 on a negative log10 scale, so that one unit is a factor of ten. For the molecule `O=C(/C=C/c1ccc(O)cc1)c1ccc(O)cc1O` [ISOLIQUIRITIGENIN], the solubility at 0.5 h in [14] was found to be 250 mM (≈ 64.1 mg/mL); in data set [15] it was 62.5 mM (≈ 16 mg/mL); in [16], 125 mM (≈ 32 mg/mL); in data set [17], 15.3 mM (≈ 3.92 mg/mL); in [18], 500 mM (≈ 128 mg/mL); in data set [19] it was 1000 mM (≈ 256 mg/mL). Also, the values for the solubility at 0.5 h in data set [20] and in [9] were 31.2 mM (≈ 8 mg/mL) and 0.0153 mM (≈ 0.00392 mg/mL), respectively. Further, the pEC50 in the data set with Influenza A virus was 4.61. Moreover, the Stability entry in data set [10] and in data set [11] was “Stable” in each case.
